{"source": "ChEMBL document CHEMBL4266041", "about": "“Hydroxybiphenylamide GroEL/ES Inhibitors Are Potent Antibacterials against Planktonic and Biofilm Forms of Staphylococcus aureus” (J Med Chem, 2018)", "key": {"[1]": {"test": "Cytotoxicity against human THLE3 cells assessed as reduction in cell viability after 48 hrs by Alamar Blue reporter assay"}, "E. coli GroEL/ES [2]": {"target": "T1, E. coli GroEL/ES (Escherichia coli, UniProt P0A6F5)", "T1 sequence (P0A6F5 whole entry, looked up)": "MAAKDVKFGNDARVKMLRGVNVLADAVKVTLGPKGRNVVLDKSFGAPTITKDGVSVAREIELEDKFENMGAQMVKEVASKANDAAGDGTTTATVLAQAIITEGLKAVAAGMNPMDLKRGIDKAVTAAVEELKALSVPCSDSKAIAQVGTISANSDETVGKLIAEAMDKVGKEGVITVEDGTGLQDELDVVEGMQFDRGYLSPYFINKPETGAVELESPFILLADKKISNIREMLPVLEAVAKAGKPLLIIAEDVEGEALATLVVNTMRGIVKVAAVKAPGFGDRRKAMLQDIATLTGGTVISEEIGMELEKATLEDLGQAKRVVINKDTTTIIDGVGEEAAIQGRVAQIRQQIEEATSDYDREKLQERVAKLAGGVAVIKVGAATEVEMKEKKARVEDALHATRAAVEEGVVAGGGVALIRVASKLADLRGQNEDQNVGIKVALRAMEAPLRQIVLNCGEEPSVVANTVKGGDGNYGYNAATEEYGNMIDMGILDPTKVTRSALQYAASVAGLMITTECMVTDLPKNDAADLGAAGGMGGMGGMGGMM", "test": "Inhibition of Escherichia coli GroEL expressed in Escherichia coli DH5alpha/Escherichia coli GroES expressed in Escherichia coli BL21 (DE3) assessed as reduction in GroEL/GroES-mediated denatured rhodanese refolding after 45 mins by spectrometric analysis", "how_it_was_run": "(§1)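 Uses E. coli GroEL/ES with a denatured MDH or rhodanese reporter. GroEL first forms a binary complex with the denatured reporter. Refolding is started by adding ATP and GroES, then reporter enzyme activity is read. DMSO is the negative control. IC50 values from replicate curves are log-averaged after ROUT outlier screening.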"}, "Staphylococcus aureus [3]": {"test_system": "Staphylococcus aureus", "test": "Antibacterial activity against methicillin-resistant Staphylococcus aureus ATCC BAA-44 after 6 to 8 hrs by bacterial proliferation assay", "type": "functional, organism-based", "conditions": "Staphylococcus aureus, ATCC BAA-44"}, "Enterobacter cloacae": {"test_system": "Enterobacter cloacae", "test": "Antibacterial activity against Enterobacter cloacae subsp. cloacae ATCC 13047 after 24 hrs by bacterial proliferation assay", "type": "functional, organism-based", "conditions": "subsp. cloacae ATCC 13047, 24 h", "how_it_was_run": "(§2)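 Bacterial growth inhibition in liquid culture. The highest concentration tested was 100 µM. The mean was back-calculated from the average log value. Values above the top concentration were set 0.1 log unit higher.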"}, "HSP60/HSP10": {"target": "HSP60/HSP10 (Homo sapiens, UniProt P10809)", "sequence (P10809 whole entry)": "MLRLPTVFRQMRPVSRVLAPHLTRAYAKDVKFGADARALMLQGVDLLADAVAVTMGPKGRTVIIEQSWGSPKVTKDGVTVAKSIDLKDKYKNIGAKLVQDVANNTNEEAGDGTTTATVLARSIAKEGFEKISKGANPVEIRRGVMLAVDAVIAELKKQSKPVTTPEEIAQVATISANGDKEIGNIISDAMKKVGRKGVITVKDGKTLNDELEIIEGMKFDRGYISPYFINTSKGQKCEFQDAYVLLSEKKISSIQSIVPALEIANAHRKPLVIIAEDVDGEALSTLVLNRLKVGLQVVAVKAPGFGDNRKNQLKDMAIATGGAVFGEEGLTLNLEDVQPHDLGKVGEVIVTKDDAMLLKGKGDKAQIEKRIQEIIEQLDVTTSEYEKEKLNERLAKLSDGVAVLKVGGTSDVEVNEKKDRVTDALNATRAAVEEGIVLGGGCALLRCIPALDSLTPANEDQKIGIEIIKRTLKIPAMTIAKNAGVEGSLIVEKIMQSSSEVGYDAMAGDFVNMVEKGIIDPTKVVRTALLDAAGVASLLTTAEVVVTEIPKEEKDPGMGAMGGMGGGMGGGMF", "sequence (P61604 whole entry, further chain)": "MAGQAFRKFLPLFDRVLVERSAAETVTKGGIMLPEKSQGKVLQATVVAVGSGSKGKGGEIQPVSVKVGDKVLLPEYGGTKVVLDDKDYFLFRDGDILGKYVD", "test": "Inhibition of human N-terminal octa-His-tagged HSP60 expressed in Escherichia coli Rosetta(DE3) pLysS/human HSP10 expressed in Escherichia coli Rosetta(DE3) assessed as reduction in HSP60/HSP10-mediated denatured MDH refolding after 40 to 60 mins by spectrometric analysis", "how_it_was_run": "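Human HSP60/10 refolding of denatured MDH, run the same way as the GroEL/ES-dMDH assay. A binary complex of chaperonin and denatured MDH is formed, and refolding is started with ATP and HSP10. MDH activity is the read-out. DMSO is the negative control. IC50 values from replicate curves are log-averaged after ROUT outlier screening.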"}, "Klebsiella pneumoniae": {"test_system": "Klebsiella pneumoniae", "test": "Antibacterial activity against Klebsiella pneumoniae ATCC 13883 after 6 to 8 hrs by bacterial proliferation assay", "type": "functional, organism-based", "how_it_was_run": "as §2"}, "Acinetobacter baumannii": {"test_system": "Acinetobacter baumannii", "test": "Antibacterial activity against Acinetobacter baumannii ATCC 19606 after 24 hrs by bacterial proliferation assay", "type": "functional, organism-based", "conditions": "ATCC 19606 = CIP 70.34 = JCM 6841, 24 h", "how_it_was_run": "as §2"}, "[4]": {"test": "Inhibition of refolded MDH (unknown origin) preincubated with Escherichia coli GroEL/GroES for 45 mins in absence of compound followed by compound addition and measured for 20 to 35 mins by spectrometric analysis"}, "E. coli GroEL/ES [5]": {"target": "T1, E. coli GroEL/ES", "test": "Inhibition of Escherichia coli GroEL expressed in Escherichia coli DH5alpha/Escherichia coli GroES expressed in Escherichia coli BL21 (DE3) assessed as reduction in GroEL/GroES-mediated denatured MDH refolding after 20 to 40 mins by spectrometric analysis", "how_it_was_run": "as §1"}, "[6]": {"test": "(§3) Cytotoxicity against HEK293 cells assessed as reduction in cell viability after 48 hrs by Alamar Blue reporter assay", "conditions": "human, HEK293 cells"}, "Enterococcus faecium": {"test_system": "Enterococcus faecium", "test": "Antibacterial activity against Enterococcus faecium ATCC 19434 after 24 hrs by bacterial proliferation assay", "type": "functional, organism-based", "conditions": "ATCC 19434, 24 h"}, "Staphylococcus aureus [7]": {"test_system": "Staphylococcus aureus", "test": "Antibacterial activity against Staphylococcus aureus ATCC 25923 after 6 to 8 hrs by bacterial proliferation assay", "type": "functional, organism-based"}, "Pseudomonas aeruginosa": {"test_system": "Pseudomonas aeruginosa", "test": "Antibacterial activity against Pseudomonas aeruginosa ATCC 10145 after 24 hrs by bacterial proliferation assay", "type": "functional, organism-based", "conditions": "ATCC 10145, 24 h", "how_it_was_run": "as §2"}, "[8]": {"target": "T2, Thiosulfate sulfurtransferase (Homo sapiens, UniProt Q16762)", "T2 sequence (Q16762 whole entry)": "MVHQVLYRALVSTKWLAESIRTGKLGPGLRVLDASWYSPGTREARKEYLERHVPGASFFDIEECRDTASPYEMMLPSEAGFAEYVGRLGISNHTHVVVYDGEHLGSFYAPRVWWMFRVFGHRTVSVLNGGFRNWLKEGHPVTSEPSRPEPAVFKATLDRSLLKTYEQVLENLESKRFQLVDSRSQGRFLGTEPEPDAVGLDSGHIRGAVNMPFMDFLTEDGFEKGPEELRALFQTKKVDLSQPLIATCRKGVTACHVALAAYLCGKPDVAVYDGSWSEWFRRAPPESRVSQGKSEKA", "test": "Inhibition of refolded rhodanese (unknown origin) preincubated with Escherichia coli GroEL/GroES for 60 mins in absence of compound followed by compound addition by spectrometric analysis"}, "Staphylococcus aureus [9]": {"test_system": "Staphylococcus aureus", "test": "Antibiofilm activity against Staphylococcus aureus Rosenbach ATCC 25923 after 24 hrs by crystal-violet based UV-Vis spectroscopy", "type": "functional, organism-based", "conditions": "Rosenbach ATCC 25923, 24 h", "how_it_was_run": "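ATCC 25923 colony grown overnight in TSB at 37°C with shaking, precultured 1 h in TSB + 0.5% glucose, then diluted to OD600 0.01. Incubated stagnant at 37°C for 24 h with compound (100 µM–46 nM, 3-fold, DMSO), alongside bacteria-free baseline plates. Wells washed, crystal violet stained 15 min, developed in MeOH:AcOH:H2O, A595.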"}, "Staphylococcus aureus [10]": {"test_system": "Staphylococcus aureus", "test": "Antibacterial activity against methicillin-resistant Staphylococcus aureus ATCC BAA-44 precultured for 24 hrs passage with compound followed by subculture in presence of compound for 12 days serial passage", "type": "functional, organism-based", "how_it_was_run": "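Cells from the first well with OD600 >0.2 were sub-cultured 24 h in a fresh compound dilution series. Serial passage ran for 12 days, with EC50 determined after each passage. Averages are from triplicate analyses.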"}, "Staphylococcus aureus [11]": {"test_system": "Staphylococcus aureus", "test": "Ratio of EC50 for bactericidal activity against Staphylococcus aureus Rosenbach ATCC 25923 in biofilms to EC50 for planktonic growth of Staphylococcus aureus Rosenbach ATCC 25923", "type": "functional"}, "Staphylococcus aureus [12]": {"test_system": "Staphylococcus aureus", "test": "Bactericidal activity against Staphylococcus aureus Rosenbach ATCC 25923 in biofilms preincubated for 24 hrs followed by compound wash out and measured after 24 hrs", "type": "functional, organism-based", "how_it_was_run": "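ATCC 25923 preculture (TSB + 0.5% glucose, OD600 0.01) grown stagnant 24 h at 37°C to form biofilm, without compound. Wells washed 3× with PBS, then fresh TSB added with compound (100 µM–46 nM, 3-fold, DMSO) for 24 h at 37°C. Washed again, then recovered in fresh TSB 24 h at 37°C.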"}, "[13]": {"test": "Therapeutic index, ratio of CC50 for HEK293 cells to EC50 for methicillin-resistant Staphylococcus aureus ATCC BAA-44", "type": "toxicity", "conditions": "human, read-out: Ratio CC50/EC50", "how_it_was_run": "(§4)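 Ratio of human-cell CC50 to MRSA (ATCC BAA-44) EC50. […] EC50 comes from inhibition of MRSA proliferation in liquid culture. Replicate values were log-transformed, screened for outliers (ROUT, Q 10%), then averaged and back-calculated. Values above 100 µM were entered as 126 µM.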"}, "[14]": {"test": "Therapeutic index, ratio of CC50 for human THLE3 cells to EC50 for methicillin-resistant Staphylococcus aureus ATCC BAA-44", "type": "toxicity", "conditions": "read-out: Ratio CC50/EC50", "how_it_was_run": "as §4"}, "HEK293": {"test_system": "HEK293", "test": "as §3", "conditions": "human, hek293, 48 h"}, "Staphylococcus aureus [15]": {"test_system": "Staphylococcus aureus", "test": "Bactericidal activity against planktonic growth of Staphylococcus aureus Rosenbach ATCC 25923 preincubated for 24 hrs followed by compound wash out and measured after 24 hrs", "type": "functional, organism-based"}}, "note": "Activity calls are given as the source filed them. The rule behind the calls is not given here."}
{"compound": "CCCCCCCCCC(=O)N[C@@H](Cc1c[nH]c2ccccc12)C(=O)NC(CC(N)=O)C(=O)N[C@@H](CC(=O)O)C(=O)N[C@@H]1C(=O)NCC(=O)N[C@@H](CCCN)C(=O)N[C@@H](CC(=O)O)C(=O)N[C@H](C)C(=O)N[C@@H](CC(=O)O)C(=O)NCC(=O)N[C@H](CO)C(=O)N[C@@H]([C@H](C)CC(=O)O)C(=O)N[C@@H](CC(=O)c2ccccc2N)C(=O)O[C@@H]1C", "note": "(single isomer, unassigned) [DAPTOMYCIN]", "values": [{"measurement": "CC50 at 48 h", "setting": "[1]; THLE3 cells", "value": "> 100", "unit": "µM"}, {"measurement": "IC50", "setting": "E. coli GroEL/ES [2]", "value": "> 100", "unit": "µM"}, {"measurement": "EC50", "setting": "Staphylococcus aureus [3]", "value": 1, "unit": "µM"}, {"measurement": "EC50", "setting": "Enterobacter cloacae", "value": "> 100", "unit": "µM"}, {"measurement": "IC50", "setting": "HSP60/HSP10", "value": "> 100", "unit": "µM"}, {"measurement": "EC50", "setting": "Klebsiella pneumoniae", "value": "> 100", "unit": "µM"}, {"measurement": "EC50", "setting": "Acinetobacter baumannii", "value": "> 100", "unit": "µM"}, {"measurement": "IC50", "setting": "[4]", "value": "> 63", "unit": "µM"}, {"measurement": "IC50", "setting": "E. coli GroEL/ES [5]", "value": "> 100", "unit": "µM"}, {"measurement": "CC50 at 48 h", "setting": "[6]", "value": "> 100", "unit": "µM"}, {"measurement": "EC50", "setting": "Enterococcus faecium", "value": 9.2, "unit": "µM"}, {"measurement": "EC50", "setting": "Staphylococcus aureus [7]", "value": 0.68, "unit": "µM"}, {"measurement": "EC50", "setting": "Pseudomonas aeruginosa", "value": "> 100", "unit": "µM"}, {"measurement": "IC50", "setting": "[8]", "value": "> 100", "unit": "µM"}]}
{"compound": "O=C(Nc1ccc(Sc2nc3ccccc3s2)c(Cl)c1)c1cc(Br)cc(Br)c1O", "values": [{"measurement": "EC50", "setting": "Staphylococcus aureus [9]", "value": 0.72, "unit": "µM"}, {"measurement": "Activity", "setting": "Staphylococcus aureus [10]", "value": "Active"}, {"measurement": "CC50", "setting": "[1]; 48 h", "value": 14, "unit": "µM"}, {"measurement": "Ratio EC50", "setting": "Staphylococcus aureus [11]", "value": "5 - 15"}, {"measurement": "IC50", "setting": "E. coli GroEL/ES [2]", "value": 1.5, "unit": "µM"}, {"measurement": "EC50", "setting": "Staphylococcus aureus [3]", "value": 0.55, "unit": "µM"}, {"measurement": "EC50", "setting": "Enterobacter cloacae", "value": "> 100", "unit": "µM"}, {"measurement": "EC50", "setting": "Staphylococcus aureus [12]", "value": 2.4, "unit": "µM"}, {"measurement": "selectivity ratio", "setting": "[13]", "value": "> 50"}, {"measurement": "EC50", "setting": "Klebsiella pneumoniae", "value": "> 100", "unit": "µM"}, {"measurement": "EC50", "setting": "Acinetobacter baumannii", "value": 66, "unit": "µM"}, {"measurement": "selectivity ratio", "setting": "[14]", "value": "> 50"}, {"measurement": "IC50", "setting": "[4]", "value": 6.8, "unit": "µM"}, {"measurement": "CC50", "setting": "HEK293", "value": 76, "unit": "µM"}, {"measurement": "EC50", "setting": "Enterococcus faecium", "value": 0.52, "unit": "µM"}, {"measurement": "EC50", "setting": "Staphylococcus aureus [7]", "value": 0.36, "unit": "µM"}, {"measurement": "EC50", "setting": "Pseudomonas aeruginosa", "value": "> 100", "unit": "µM"}, {"measurement": "EC50", "setting": "Staphylococcus aureus [15]", "value": 0.36, "unit": "µM"}, {"measurement": "IC50", "setting": "[8]", "value": "> 100", "unit": "µM"}]}
